Experimental data: PubChem BioAssay
Unmarked numbers belong to inactive results. Inconclusive results are not listed. Active and inactive are the calls of the source.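 The calls were made as follows, unless noted: active = inhibition over a set limit, the all-compound mean plus 3 SD, in both replicate runs; inconclusive = over that limit in just one replicate run; inactive = at or under that limit in both runs.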

Columns and labels:
[1] = S. cerevisiae growth inhibition in permissive medium (OD615), pilot counter-assay for S. cerevisiae lifespan shortening project, permissive growth control (AID 705;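 active = growth inhibition above 25% in both replicates, a cutoff set 3 SD above the mean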); settings: OD615, 24 h, at 10 µM, stronger effect = higher value
Method in brief: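 System – S. cerevisiae with engineered DeaD lifespan system · Buffer or medium – SC raffinose/galactose permissive medium · Schedule – cells pre-grown 4 h, then 24 h compound exposure, 30 °C humidified · Technique – culture turbidity as optical density at 615 nm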

[2] = S. cerevisiae growth inhibition in restrictive medium, OD615, pilot screen, restrictive growth control, yeast lifespan reduction project (AID 706;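 active = growth inhibition above a set limit, 3 SD over mean compound inhibition, in both replicates, cut at about 43% in these data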;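 also: modified DeaD lifespan yeast strain shifted to restrictive glucose medium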); settings: OD615, 48 h, at 10 µM, stronger effect = higher value
Method in brief: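 Material: engineered S. cerevisiae DeaD strain / Medium: glucose-based CSMM-D restrictive medium / Compound: single dose of 10 µM compound final, 0.25% DMSO / Timing: 4 h pre-incubation, 48 h exposure at 30 °C / Technique: OD615 absorbance reading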

[3] = doxorubicin toxicity protection in MRP-1 cells – H69AR cells, CellTiter-Glo, duplicate, MRP-1 activator project, pilot screen (AID 807;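 active = viability increase at or above a cutoff of the median across tested compounds plus 3 SD, cut at about 8.5% in these data, passing the limit was not always enough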;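 also: compound pretreatment 18-22 h then 72 h combined with doxorubicin; 0% = doxorubicin alone and 100% = vehicle without doxorubicin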); settings: H69AR viability with doxorubicin, CellTiter-Glo luminescence; at 10 µM; stronger effect = higher value
[4] = viability of HCT116 without oncogenic beta-catenin – human colon tumor cells, pilot screen (AID 823;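 active = cell viability at or below a set limit in both duplicate runs, the limit being the all-compound median minus 4 SD, cut at about 23% in these data, passing the limit was not always enough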;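 also: 0% = wells killed by 20 µM Hyamine and 100% = untreated DMSO cell wells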); settings: HCT116 beta-catenin knockout viability, CellTiter-Glo, 60 h; at 10 µM; stronger effect = lower value
[5] = viability of PTEN-null HCT116 cells – cell-based, HCT116 clonal line, CellTiter-Glo, pilot screen (AID 824;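 active = viability at or below 27.92% in each of two runs, the all-compound median minus 4 SD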;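 also: 0% = 20 µM Hyamine control and 100% = vehicle cell control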); settings: HCT116 PTEN-deleted viability, 60 h, at 10 µM, stronger effect = lower value
[6] = RAM pathway blockade in budding yeast – dse1pr::URA3 reporter, 5-FOA selection, pilot screen (AID 869);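 also: 0% = DMSO wells with no growth and 100% = 10 µM 1-NA-PP1 with full growth; RAM network block rescues cells from 5-FOA so hits raise OD615 growth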; settings: S. cerevisiae dse1pr::URA3 5-FOA growth, OD615, 2 d; at 10 µM; stronger effect = higher value; strain carries analog-sensitive mutant Cbk1 kinase
[7] = RAM signaling pathway blockade in yeast – S. cerevisiae, Pdr1DBD-CYC8 efflux-inhibited sensitized strain, primary screen (AID 1298;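 active = RAM network inhibition above 8.4% in each of two replicates, 3 SD over the compound average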;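 also: 0% = DMSO untreated cells without growth and 100% = 10 µM 1-NA-PP1 full growth; higher means more yeast growth rescued from 5-FOA killing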); settings: S. cerevisiae cbk1-as DSE1-URA3 strain, 5-FOA growth OD615, 2 d; at 50 µM; stronger effect = higher value

SMILES | growth inhibition [1] [%] | growth inhibition [2] [%] | viability increase [3] [%] | viability [4] | viability [5] | inhibition [6] | RAM network inhibition [7] [%]
CCOC(=O)c1ccc(N2C(=O)C3ON(c4ccccc4)C(c4ccco4)C3C2=O)cc1 (stereo not given) | -17.9 | 5.19 | -4.17 | 102% | 93.4% | 1.73% | 4.07
COc1ccc(OC)c(C2CC(=O)c3c([nH]c(C(=O)OC(C)C)c3C)C2)c1 (stereo not given) | -9.82 | -21.9 | -7.46 | 15.2% (active) | 14.8% (active) | 1.69% | 0.97
O=C(NCCc1csc(-c2cccnc2)n1)c1ccc(Br)o1 | 1.56 | 10.1 | -2.6 | 107% | 97.3% | 0% | 2.18
COCCn1c(=O)[nH]c2cc(C(=O)NC3CCCCCC3)ccc2c1=O | -17.4 | -10.9 | -3.33 | 93.7% | 87.6% | 6.66% (active) | 4.43
CCOC(=O)C1=C(C)OC(N)=C(C#N)C1c1c(C)nn(-c2ccccc2)c1Cl (stereo not given) | -11.9 | -20 | -3.98 | 102% | 98.1% | 3.71% | 7.39
C#CCn1c(=NC(=O)CN2C(=O)CCC2=O)sc2cccc(C)c21 | -15.5 | -1.5 | -3.32 | 93.3% | 88.8% | 1.89% | 2.03
O=C(CSCC(=O)N1CCOCC1)Nc1nc(-c2ccc3c(c2)OCO3)cs1 | -15 | -3.92 | -3.99 | 100% | 97.3% | 0.47% | 6.38
CCC(=O)N1C(C(=O)N2CCCC2)CSC1c1ccc(OC)cc1 (stereo not given) | -12.1 | -12.3 | -3.3 | 96% | 97.5% | -0.035% | 0.53
CCOC(=O)C(C(=O)OCC)c1cc(Br)c2noc3c2c1C(=O)c1ccccc1-3 | -15.6 | -3.25 | -8.25 | 1.06% (active) | 1.23% (active) | 1.65% | 1.87
COc1ccc(NC(=O)c2ccc3c(c2)n(C)c(=O)n3C)cc1 | -9.67 | -7.33 | -5.39 | 55.7% | 55.7% | 1.06% | 4.75
Cc1nn(C(=O)c2cccs2)c(N)c1-c1ccccc1 | 2.29 | 5.9 | 0.4 | 84.4% | 96% | 0.035% | 2.36
Cc1cccc(NC(=O)c2cccnc2)c1 | -3.06 | 4.14 | 1.56 | 97.2% | 96.5% | 0.405% | 5.69
CC(=O)NCCOc1c(C)cc(S(N)(=O)=O)cc1C | 0.295 | -6.93 | -1.25 | 92.4% | 90.1% | 0.43% | 1.68
COc1cccc(C2CC(c3ccccc3)Nc3nc(N)nn32)c1 (stereo not given) | -2.81 | 7.94 | 0.44 | 94.9% | 93.5% | 1.83% | 3.16
CCOC(=O)CC1=C(C#N)C(c2cccnc2)C(C(=O)OCC)=C(N)O1 (stereo not given) | -0.965 | -12.4 | -3.12 | 104% | 99.6% | 1.98% | 8.18
Cn1c(SCC(=O)Nc2cc(=O)n(C)c(=O)n2C)nnc1C12CC3CC(CC(C3)C1)C2 | 2.36 | 12.8 | -4.43 | 88.8% | 92.7% | 2.03% | 3.38
O=C1c2ccccc2C(=O)N1CCc1nc2ccccc2c(=O)n1CCCn1ccnc1 | -3.21 | 11 | -2.41 | 95.5% | 97% | 2.01% | 2.2
Cn1c(NC(=O)c2ccccc2C(F)(F)F)cc(=O)n(C)c1=O | -16.9 | -8.93 | -2.06 | 95.3% | 90.7% | 0.785% | -1.32

SMILES | growth inhibition [1] [%] | growth inhibition [2] [%] | viability increase [3] [%] | viability [4] | viability [5] | inhibition [6] | RAM network inhibition [7] [%]
Cc1cccn2c(=O)c3cc(C(=O)NC4CCS(=O)(=O)C4)sc3nc12 (stereo not given) | -6 | 1.39 | -2.99 | 101% | 97.2% | 2.06% | 0.09
CCn1c(SCC(=O)Nc2nnc(C)s2)nc2c(c1=O)SC(C)C2 (stereo not given) | -0.875 | -16.4 | 1.14 | 103% | 96.6% | 2.4% | 2.04
C=CCSc1nc2c(c(=O)[nH]c(=O)n2C)n1Cc1ccc(C)cc1 | -12.1 | -7.22 | -3.38 | 90.1% | 86.4% | 2.6% | 7.02
COc1ccc(C2(C(F)(F)F)NC(=O)N(C)C(=O)N2C)cc1 (stereo not given) | -14.7 | -19.5 | -0.46 | 99% | 101% | 1.11% | 2.74
CC(=O)N(c1c(C)n(C)n(-c2ccccc2)c1=O)C1(C(=O)NC2CCCC2)CCCCC1 | -1.1 | -19 | -1.56 | 95.1% | 95.8% | 0.27% | -1.24
CC1=C(C)C(=O)N(CCC(=O)O)C1=O | -12.6 | -20.3 | -1.09 | 95.3% | 93.8% | 1.52% | 3.32
COc1ccc(NC2c3ccccc3C(=O)N2Cc2ccco2)cc1OC (stereo not given) | 6.53 | 6.86 | -3.63 | 97.5% | 89.7% | 0.985% | 3.72
CCCCNC(=O)c1ccc2nc(-c3ccco3)c(-c3ccco3)nc2c1 | -4.73 | -6.49 | -1.69 | 104% | 97.5% | 1.85% | 1.63
Cc1ccc(NC(=O)C2CCCN2S(=O)(=O)c2ccc3c(c2)CCC(=O)N3)cc1Cl (stereo not given) | -9.43 | 8.74 | 3.52 | 81.8% | 85.8% | 2.66% | 3.45
CC(=O)N(c1ccccc1)C1SC(=O)N(c2ccccc2)C1=O (stereo not given) | -15.9 | -9.37 | -0.06 | 97.9% | 99.7% | 3.73% | 6.65
CCc1cccc(NC(=O)CS(=O)Cc2nc(-c3ccc(C)cc3)oc2C)c1 (stereo not given) | 9.24 | 24.4 | -1.87 | 96.1% | 87.1% | 1.46% | 3.37
c1coc(C2Nc3ccccc3-c3nc4ccccc4n32)c1 (stereo not given) | -27.2 | -4.04 | -4.32 | 66.6% | 68.1% | 2.14% | 8.31
CCN(Cc1ccccc1)C(=O)Cn1cc2c(n1)CCCC2 | -5.23 | -2.12 | 1.91 | 94% | 92.5% | 2.06% | -1.27
COc1ccccc1NC(=O)CSc1nnc(Cn2c(=O)sc3ccccc32)n1C | -3.61 | 5.22 | -4.11 | 100% | 87.9% | 2.21% | 4.37
CCC(=O)N=c1sc2c(OC)ccc(OC)c2n1C | -7.02 | -7.99 | -4.85 | 92.4% | 91.2% | 1.68% | 2.04
O=C(CSc1ncnc2c1oc1ccccc12)NCc1ccc(F)cc1 | -0.505 | -4.67 | -3.33 | 68.6% | 81% | -0.055% | -2.13
Cc1ccc(-c2nn3c(C)nnc3s2)cc1NC(=O)COc1ccc(Cl)cc1 | -4.13 | 25.3 | -1.1 | 93.8% | 90.8% | 2.17% | 6.41
